# Screening data from PubChem BioAssay.
# The full list was thinned out, with hits kept by preference.
# XBP1 UPR activ: adaptive UPR (XBP1) activation. AID 463104. CHO-XBP1 luciferase reporter, IRE1-XBP1 UPR activation, luminescence; percent of tunicamycin response, DMSO as zero. activation, % at 20 µM. actives 0.33% (n = 330,000);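 active = versus positive control, 20 µM dose yields 30% or more activation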;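 also: 100% = tunicamycin at 10 µg/mL and 0% = DMSO only wells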
#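 Material: CHO-XBP1 cells stably carrying IRE1-XBP1-driven luciferase reporter | Medium: F12 with 10% serum | Compound dosing: 20 µM single concentration, DMSO 1% | Incubation: Overnight seeding at 37 °C, 6 h compound treatment at 37 °C | Detection: Steady-Glo luminescence read | Read-out basis: % activation of reporter signal versus tunicamycin and DMSO controls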
# TLR4 MyD88 comp: inhibitors of human TLR4-MyD88 binding | HeLa CL3-4 TLR4/MyD88 BLA complementation, FRET ratio | inhibition, % at 8.4 µM | O00206+Q99836 | actives 0.18% (n = 200,000); in the data active = inhibition above about 25%;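 also: 0% = vehicle and 100% = reference inhibitor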
# TLR9-MyD88 block: inhibitors of human TLR9-MyD88 binding; Q9NR96+Q99836; CHO BLA complementation TLR9-MyD88, CCF4 FRET ratio; inhibition, % at 4.98 µM; actives 0.21% (n = 340,000); AID 504734;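 active = inhibition above the mean over all tested compounds plus 3 SD, cut at about 21% in these data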;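 also: 0% = DMSO only wells and 100% = clavulanate BLA inhibitor control wells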
# Target sequence (Q99836 whole entry, looked up): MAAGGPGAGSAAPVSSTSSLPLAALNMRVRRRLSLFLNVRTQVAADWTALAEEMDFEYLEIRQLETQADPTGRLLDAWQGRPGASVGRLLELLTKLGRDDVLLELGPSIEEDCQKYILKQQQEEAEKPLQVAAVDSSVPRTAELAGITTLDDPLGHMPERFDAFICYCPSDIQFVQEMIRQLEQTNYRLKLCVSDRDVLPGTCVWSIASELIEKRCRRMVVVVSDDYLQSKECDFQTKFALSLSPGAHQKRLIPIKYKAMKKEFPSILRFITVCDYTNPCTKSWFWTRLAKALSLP
# Target sequence (Q9NR96 whole entry, looked up): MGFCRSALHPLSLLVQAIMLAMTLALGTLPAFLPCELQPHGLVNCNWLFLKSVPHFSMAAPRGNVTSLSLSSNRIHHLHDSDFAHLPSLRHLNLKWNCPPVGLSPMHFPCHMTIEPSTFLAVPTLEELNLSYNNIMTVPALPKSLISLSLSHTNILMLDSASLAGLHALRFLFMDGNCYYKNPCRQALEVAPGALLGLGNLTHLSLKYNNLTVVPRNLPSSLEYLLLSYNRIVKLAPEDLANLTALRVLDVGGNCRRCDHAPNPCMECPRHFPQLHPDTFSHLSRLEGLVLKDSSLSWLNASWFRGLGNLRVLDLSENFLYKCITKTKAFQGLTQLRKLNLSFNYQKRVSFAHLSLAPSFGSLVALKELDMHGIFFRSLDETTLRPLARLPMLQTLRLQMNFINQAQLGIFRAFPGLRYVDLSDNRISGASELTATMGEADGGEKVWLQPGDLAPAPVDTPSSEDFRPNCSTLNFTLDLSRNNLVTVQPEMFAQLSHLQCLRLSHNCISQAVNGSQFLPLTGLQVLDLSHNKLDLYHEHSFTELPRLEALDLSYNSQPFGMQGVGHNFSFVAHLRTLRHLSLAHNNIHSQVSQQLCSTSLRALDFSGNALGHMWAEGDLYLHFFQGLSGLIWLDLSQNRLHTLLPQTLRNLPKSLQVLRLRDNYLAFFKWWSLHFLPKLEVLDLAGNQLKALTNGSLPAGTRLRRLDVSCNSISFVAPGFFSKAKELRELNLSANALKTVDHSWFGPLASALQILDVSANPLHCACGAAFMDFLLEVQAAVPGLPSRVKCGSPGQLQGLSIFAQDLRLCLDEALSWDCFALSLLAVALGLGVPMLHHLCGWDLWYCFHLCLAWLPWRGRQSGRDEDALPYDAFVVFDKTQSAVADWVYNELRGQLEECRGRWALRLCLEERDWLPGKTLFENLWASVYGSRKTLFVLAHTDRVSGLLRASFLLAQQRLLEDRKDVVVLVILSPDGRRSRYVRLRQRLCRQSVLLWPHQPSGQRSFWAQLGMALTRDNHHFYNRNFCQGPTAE
# CHOP inhibitor: inhibitors of CHOP induction in ER stress response; CHO-K1 CHOP-promoter luciferase, tunicamycin-induced, 15-18 h; inhibition, % at 10 µM; actives 3.8% (n = 220,000); AID 2732;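 active = compounds that reduced the stress-induced luciferase reporter signal by more than about 70% of percent inhibition, limit read from the data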;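 also: 0% = tunicamycin plus vehicle and 100% = wells without tunicamycin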
# CHOP UPR activ: activators of apoptotic arm of unfolded protein response (CHOP); CHO-CHOP luciferase reporter, UPR activation, luminescence; percent of tunicamycin response over DMSO baseline; activation, % at 10 µM; actives 0.34% (n = 330,000);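 active = at 10 µM dose, activation of 40% or more, normalized to positive control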;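 also: 100% = tunicamycin at 10 µg/mL and 0% = DMSO alone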
#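 Test system: CHO CHOP reporter cells. Input: 500 CHO-CHOP cells per well. Medium: F12 with 10% FBS. Technique: luciferase luminescence. Measure: percent activation relative to tunicamycin control. Dosing: 10 µM compound, 0.5% DMSO. Timing: 16-18 h cell attachment, then 6 h compound exposure, 37 °C.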
# NOD2-RIPK2 inh: inhibitors of human NOD2-RIPK2 interaction; CHO BLA complementation NOD2-RIPK2, CCF4 ratio; actives 0.38% (n = 360,000); inhibition, % at 4.98 µM; AID 624267; in the data active = inhibition above about 21%;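 also: 0% = vehicle only and 100% = reference blocker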
# CHOP inh conf: confirmation of CHOP induction inhibitors; shares compounds with CHOP inhibitor; CHO-CHOP promoter luciferase reporter, tunicamycin-induced, luminescence; inhibition, % at 10 µM; actives 45% (n = 2,100); AID 504437;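 active = mean of three repeat readings of reporter signal inhibition above a set limit, cut at about 70% in these data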;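 also: 0% = tunicamycin plus vehicle and 100% = wells lacking tunicamycin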
# Active calls of the source: *; / = not tested or not shown.
SMILES,XBP1 UPR activ,TLR4 MyD88 comp,TLR9-MyD88 block,CHOP inhibitor,CHOP UPR activ,NOD2-RIPK2 inh,CHOP inh conf
Cc1ccc2nc(NC(=O)CCn3c(=O)sc4ccccc43)sc2c1,-2,0,10,98*,3,-7,2
Cc1ccc(/C=C(\NC(=O)c2ccc(C)cc2)c2nc(=S)[nH][nH]2)cc1,-3,11,-3,110*,-2,-3,4
Cc1cnc(C2OCCO2)c2cccc(N)c12,/,/,0,/,/,1,/
O=C(Nc1nc2ccc(SC(F)F)cc2s1)c1ccc(NS(=O)(=O)c2ccc(F)c(F)c2)cc1,2,10,2,106*,7,1,-5
COc1ccc(N/N=C(\C=N\O)C(=O)c2ccc(OC)cc2)cc1,24,2,14,/,-1,-5,73*
O=C(N/N=C/c1cccs1)c1cccc(NC(=O)c2ccc(Cl)cc2)c1,13,-16,/,104*,-1,/,118*
COC(=O)[C@@]1(Cc2ccccc2)[C@H]2C(=O)N(C)C(=O)[C@H]2[C@H]2CN(C)C(=NCc3ccccc3)N21,/,/,-8,/,/,-19,/
O=C(On1c(-c2ccccc2)nc2ccccc2c1=O)c1ccco1,-2,8,-4,104*,-1,-16,116*
O=C1COc2ccc(S(=O)(=O)N3CCCC3)cc2N1,1,/,-3,/,-1,-3,/
CCOC(=O)c1c(C)nc2sc3c(c2c1-c1ccc(OC)cc1)NC(c1ccccc1)NC3=O (configuration not stated),0,0,2,46,0,-4,/
COC(=O)c1ccc(-n2c(C)cc(C(=O)CSc3cccc[n+]3[O-])c2C)cc1,-1,-15,5,14,2,-3,/
CCOc1ccccc1NC(=O)CCC(=O)Nc1ccccc1OCC,1,-2,0,16,-2,-1,/
C#CCOCCOCCOCCNc1nc(N2CCN(C(=O)CCCCCCCCCCNC(=O)Cn3cc(C[C@@H](C)O)nn3)CC2)nc(N2CCN(C(=O)CCCCCCCCCCNC(=O)[C@H](CCCCN)n3cc(CCCC(=O)O)nn3)CC2)n1,1,/,-2,/,0,-9,/
COc1cc(N(CCCn2cnc3c(SC)ncnc32)CCCn2cnc3c(SC)ncnc32)cc(OC)c1OC,/,/,5,/,/,3,/
CSc1cccc(NC(=O)C2CCCN(S(C)(=O)=O)C2)c1 (configuration not stated),/,/,9,/,/,-2,/
CC(C)c1ccc(NC(=O)CSc2nc(-c3ccccc3F)nc3nc[nH]c23)cc1,6,-12,-20,100*,0,12,94*
CN(CCc1ccccc1)C(c1cc2ccccc2o1)c1nnnn1C(C)(C)C (configuration not stated),/,/,/,/,/,-4,/
CNc1nc(-c2ccccc2)[n+](-c2ccc(C)cc2)s1,/,-7,-6,97*,/,-11,10
COc1ccc(C2=C/C(=C/c3cccnc3)C(=O)O2)cc1OC,0,-7,-14,105*,0,5,14
CCCCCCC1CCC(c2nc(-c3ccncc3)no2)CC1 (configuration not stated),-2,9,-12,-3,-1,1,/
Cc1ccc(C(=O)O/N=C(\N)c2ccccn2)c(Cl)c1,-13,/,0,/,-12,-13,/
CCCCCCCOC(=O)c1nc(Cl)c(Cl)c(N)c1Cl,1,2,-5,99*,1,3,55
O=C(N/N=C/C=C/c1ccccc1)NC1CCCCC1,0,14,3,101*,1,-2,20
Oc1c(Cl)cc(Cl)cc1C1=NNC(c2ccc(Cl)cc2)C1 (configuration not stated),/,-4,-3,-30,/,-16,/
CN(C)c1ccc(/C=C2\C(=N)N3C(=NC2=O)Sc2cc(S(C)(=O)=O)ccc23)cc1,136*,/,/,104*,16,/,-9
SMILES,XBP1 UPR activ,TLR4 MyD88 comp,TLR9-MyD88 block,CHOP inhibitor,CHOP UPR activ,NOD2-RIPK2 inh,CHOP inh conf
O=C(Nc1nnc(-c2ccc(Cl)cc2)o1)c1nc2ccccc2s1,0,1,-7,104*,0,-9,-7
Cc1ccc(C(C(=O)NCc2ccco2)N(Cc2ccco2)C(=O)CNC(=O)c2ccco2)cc1 (configuration not stated),-1,0,3,20,0,5,/
Cc1cccc(C)c1N1CCN(c2ccc3nnc(C(F)(F)F)n3n2)CC1,1,11,-9,106*,2,-2,102*
CC1=CCC[C@@H]2[C@@](C)(CC/C(C)=C/C(=O)O)[C@H](C)CC[C@@]12C,-1,-14,-16,99*,1,-8,112*
O=C(CCl)Nc1cc(-c2ccccc2)nn1-c1ccccc1,-6,5,-14,/,12,-1,83*
CCN(CC)C(=O)[C@H]1C[C@H](CC(=O)NCC23CC4CC(CC(C4)C2)C3)C(=O)N2CCc3c([nH]c4ccc(Cl)cc34)[C@]12C,11,/,-10,/,4,2,/
CCOc1ccc2nc(NCCNC(=O)Nc3cccc(C)c3)c(C#N)cc2c1,17,-3,8,103*,1,10,23
Cc1n[nH]c(C)c1S(=O)(=O)N(CC(=O)N1CCc2ccccc21)c1ccc(C(C)C)cc1,-2,1,-3,96*,2,4,36
Cc1cc(C(=O)COc2ccccc2C(N)=O)c(C)n1CC1CCCO1 (configuration not stated),-2,5,-10,46,6,1,/
COCCOC(=O)c1c(C)oc2ccc(OC(=O)c3cccs3)cc12,0,3,-2,-4,3,-4,/
CNC(=O)/C(C#N)=C/c1ccc(-c2ccc(Cl)cc2)o1,11,-2,3,97*,3,0,-17
COc1ccccc1Cc1c(-c2ccc(Cl)cc2)nc2ccc(Br)cn12,/,/,/,/,/,3,/
O=C(NNc1ccccc1[N+](=O)[O-])Nc1ccc(Cl)c(Cl)c1,-1,0,2,101*,2,2,71*
O=C(NCC1CCCO1)c1ccc2c(=O)n(Cc3ccc(Cl)cc3)c(=S)[nH]c2c1 (configuration not stated),0,0,1,103*,2,-3,0
O=C(/C=C/c1ccccc1Cl)c1ccccc(=O)c1O,/,-1,-13,-64,/,-4,/
CC(C)(C)C1C/C(=C/c2ccccn2)C(=O)/C(=C/c2ccccn2)C1 (configuration not stated),-7,0,1,109*,-9,27*,137*
O=CNC1c2ccccc2CCc2ccccc21,/,/,3,/,/,-16,/
